From ChEMBL document CHEMBL4342503, “Diazabicyclooctane Functionalization for Inhibition of β-Lactamases from Enterobacteria” (2020)
Calls of active or inactive are those of the source. The calls are words filed in the database; no cut-off is given here.

Experiments:
[1] = tested on: Escherichia coli; assay: Antibacterial activity against Escherichia coli Top10 harboring KPC-2 assessed as aztreonam MIC by CLSI protocol based method (reference value: 2048 ug/ml); assay type: functional
[2] = tested on: Escherichia coli; assay: Antibacterial activity against Escherichia coli Top10 harboring TEM1 assessed as cefamandole MIC by CLSI protocol based method (reference value: 2048 ug/ml); assay type: functional
[3] = tested on: Escherichia coli; assay: Antibacterial activity against Escherichia coli Top10 assessed as cefamandole MIC by CLSI protocol based method (reference value: 2 ug/ml); assay type: functional
How it was run: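 Broth microdilution in cation-adjusted Mueller-Hinton broth following CLSI. Strain carries a β-lactamase gene cloned in pTRC-99k (kanamycin marker); preculture in BHI with IPTG (500 μM) and kanamycin (50 μg/ml); IPTG (500 μM) also in plates to induce enzyme. β-Lactam MIC read with or without inhibitor at fixed 15 μM (4 μg/ml for avibactam; clavulanate 4 μg/ml). Median of five biological repeats from two independent experiments.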

[4] = tested on: Enterobacter cloacae; assay: Inhibition of Enterobacter cloacae CTX-M-15 expressed in Escherichia coli BL21 DE3 assessed as K2/Ki ratio using nitrocefin as substrate by spectrophotometry
How it was run: (§1)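 His-tagged enzymes expressed in E. coli BL21(DE3) (IPTG 0.5 mM, 16°C, 18 h), purified by Ni-NTA and size exclusion in 25 mM Tris-HCl pH 7.5, 300 mM NaCl. Carbamoylation k2/Ki from progress curves, reporter nitrocefin 100 μM, 20°C, 100 mM MES pH 6.4; inhibitor up to 100 μM; ≥6 curves, ≥2 independent experiments.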

[5] = tested on: Escherichia coli; assay: Antibacterial activity against Escherichia coli Top10 without harboring KPC-2 assessed as aztreonam MIC by CLSI protocol based method (reference value: 0.5 ug/ml); assay type: functional
[6] = Inhibition of TEM1 (unknown origin) expressed in Escherichia coli BL21 DE3 assessed as K2/Ki ratio using nitrocefin as substrate by spectrophotometry; how it was run: as §1
[7] = tested on: Escherichia coli; assay: Antibacterial activity against Escherichia coli Top10 harboring CTX-M-15 assessed as amoxicillin MIC by CLSI protocol based method (reference value: 2048 ug/ml); assay type: functional
[8] = tested on: Escherichia coli; assay: Antibacterial activity against Escherichia coli Top10 without harboring OXA-48 assessed as ertapenem MIC by CLSI protocol based method (reference value: < 0.03 ug/ml); assay type: functional
[9] = tested on: Escherichia coli; assay: Antibacterial activity against Escherichia coli Top10 without harboring CTX-M-15 assessed as amoxicillin MIC by CLSI protocol based method (reference value: 8 ug/ml); assay type: functional
[10] = tested on: Escherichia coli; assay: Antibacterial activity against Escherichia coli Top10 without harboring AmpC assessed as cefotaxime MIC by CLSI protocol based method (reference value: 0.125 ug/ml); assay type: functional
[11] = tested on: Escherichia coli; assay: Antibacterial activity against Escherichia coli Top10 harboring AmpC assessed as cefotaxime MIC by CLSI protocol based method (reference value: 256 ug/ml); assay type: functional
[12] = tested on: Escherichia coli; assay: Antibacterial activity against Escherichia coli Top10 harboring OXA-48 assessed as ertapenem MIC by CLSI protocol based method (reference value: 8 ug/ml); assay type: functional
[13] = Inhibition of OXA-48 expressed in Escherichia coli BL21 DE3 assessed as K2/Ki ratio using CENTA as substrate by spectrophotometry
How it was run: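 OXA-48 expressed in E. coli BL21(DE3) (IPTG 0.5 mM, 16°C, 18 h), purified by Ni-NTA and size exclusion. Carbamoylation k2/Ki by spectrophotometric progress curves with CENTA 100 μM as reporter, 20°C, 100 mM MES pH 6.4; inhibitor up to 100 μM; ≥6 curves from ≥2 independent experiments.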

[14] = Inhibition of KPC-2 (unknown origin) expressed in Escherichia coli BL21 DE3 assessed as K2/Ki ratio using nitrocefin as substrate by spectrophotometry; how it was run: as §1
[15] = tested on: Enterobacter cloacae; assay: Inhibition of Enterobacter cloacae AmpC expressed in Escherichia coli BL21 DE3 assessed as K2/Ki ratio using nitrocefin as substrate by spectrophotometry; how it was run: as §1

SMILES | MIC [1] | MIC [2] | MIC [3] | Ratio [4] | MIC [5] | Ratio [6] | MIC [7] | MIC [8] | MIC [9] | MIC [10] | MIC [11] | MIC [12] | Ratio [13] | Ratio [14] | Ratio [15]
NCCC(=O)Nc1ccc(-c2cn(C[C@@H]3CC[C@@H]4CN3C(=O)N4OS(=O)(=O)O)nn2)cc1.O=C(O)C(F)(F)F | 64 µg/mL | 32 µg/mL | 2 µg/mL | 150 M⁻¹ s⁻¹ | 0.25 µg/mL | 940 M⁻¹ s⁻¹ | 128 µg/mL | < 0.03 µg/mL | 4 µg/mL | 0.25 µg/mL | 64 µg/mL | 4 µg/mL | inactive | 180 M⁻¹ s⁻¹ | 28 M⁻¹ s⁻¹
O=C(O)CCc1cn(C[C@@H]2CC[C@@H]3CN2C(=O)N3OS(=O)(=O)[O-])nn1.[Na+] | 256 µg/mL | 32 µg/mL | 2 µg/mL | 110 M⁻¹ s⁻¹ | 0.25 µg/mL | 720 M⁻¹ s⁻¹ |  | < 0.03 µg/mL | 2 µg/mL | 0.25 µg/mL | 64 µg/mL | 8 µg/mL | inactive | 70 M⁻¹ s⁻¹ | 99 M⁻¹ s⁻¹
CC(C)(C)OC(=O)NCCC(=O)Nc1ccc(-c2cn(C[C@@H]3CC[C@@H]4CN3C(=O)N4OS(=O)(=O)[O-])nn2)cc1.[Na+] | 512 µg/mL | 256 µg/mL | 2 µg/mL | 2400 M⁻¹ s⁻¹ | 0.5 µg/mL | 3700 M⁻¹ s⁻¹ | 768 µg/mL | < 0.03 µg/mL | 8 µg/mL | 0.125 µg/mL | 128 µg/mL | 16 µg/mL | 150 M⁻¹ s⁻¹ | 1100 M⁻¹ s⁻¹ | 180 M⁻¹ s⁻¹
CC(C)(C)OC(=O)NCc1cn(C[C@@H]2CC[C@@H]3CN2C(=O)N3OS(=O)(=O)[O-])nn1.[Na+] | 512 µg/mL | 128 µg/mL | 2 µg/mL | 130 M⁻¹ s⁻¹ | 0.25 µg/mL | 2800 M⁻¹ s⁻¹ | 1020 µg/mL | < 0.03 µg/mL | 8 µg/mL | 0.125 µg/mL | 128 µg/mL | 16 µg/mL | 210 M⁻¹ s⁻¹ | 540 M⁻¹ s⁻¹ | 51 M⁻¹ s⁻¹
O=C1N2C[C@@H](CC[C@H]2Cn2cc(-c3cccnc3)nn2)N1OS(=O)(=O)[O-].[Na+] | 32 µg/mL | 8 µg/mL | 2 µg/mL | 1700 M⁻¹ s⁻¹ | 0.25 µg/mL | 1400 M⁻¹ s⁻¹ | 32 µg/mL | < 0.03 µg/mL | 2 µg/mL | 0.125 µg/mL | 128 µg/mL | 8 µg/mL | inactive | 550 M⁻¹ s⁻¹ | 85 M⁻¹ s⁻¹
O=C1N2C[C@@H](CC[C@H]2Cn2nccn2)N1OS(=O)(=O)[O-].[Na+] | 512 µg/mL | 16 µg/mL | 2 µg/mL | 120 M⁻¹ s⁻¹ | 0.5 µg/mL | 2600 M⁻¹ s⁻¹ | 512 µg/mL | < 0.03 µg/mL | 4 µg/mL | 0.125 µg/mL | 32 µg/mL | 8 µg/mL | 150 M⁻¹ s⁻¹ | 350 M⁻¹ s⁻¹ | 200 M⁻¹ s⁻¹
CC(C)(C)OC(=O)N1CCC(c2cn(C[C@@H]3CC[C@@H]4CN3C(=O)N4OS(=O)(=O)[O-])nn2)CC1.[Na+] | 2050 µg/mL | 256 µg/mL | 2 µg/mL | 230 M⁻¹ s⁻¹ | 0.25 µg/mL | 1700 M⁻¹ s⁻¹ | 4100 µg/mL | < 0.03 µg/mL | 8 µg/mL | 0.125 µg/mL | 128 µg/mL | 16 µg/mL | 210 M⁻¹ s⁻¹ | 830 M⁻¹ s⁻¹ | 29 M⁻¹ s⁻¹
O=C([O-])[C@H]1/C(=C/CO)O[C@@H]2CC(=O)N21.[Na+] [CLAVULANIC ACID (SODIUM)] | 512 µg/mL | 2 µg/mL | 2 µg/mL |  | 0.5 µg/mL |  | 2 µg/mL | < 0.03 µg/mL | 8 µg/mL | 0.0625 µg/mL | 128 µg/mL | 8 µg/mL |  |  | 
